Assay results reported in ChEMBL document CHEMBL4138303, “Discovery and in Vitro Optimization of 3-Sulfamoylbenzamides as ROMK Inhibitors” (ACS Med Chem Lett, 2018).
Changes are numbered by the printed parent chain. Activity calls are given as the source filed them. The calls are words filed in the database; no cut-off is given here.

Columns and labels:
[1] = target: T1, ATP-sensitive inward rectifier potassium channel 1 (Homo sapiens, UniProt P48048); assay: Inhibition of human ROMK2 expressed in HEK293 cells after 20 mins by Thallos-AM dye based fluorescence assay; assay type: cell-based
T1 sequence (P48048 whole entry): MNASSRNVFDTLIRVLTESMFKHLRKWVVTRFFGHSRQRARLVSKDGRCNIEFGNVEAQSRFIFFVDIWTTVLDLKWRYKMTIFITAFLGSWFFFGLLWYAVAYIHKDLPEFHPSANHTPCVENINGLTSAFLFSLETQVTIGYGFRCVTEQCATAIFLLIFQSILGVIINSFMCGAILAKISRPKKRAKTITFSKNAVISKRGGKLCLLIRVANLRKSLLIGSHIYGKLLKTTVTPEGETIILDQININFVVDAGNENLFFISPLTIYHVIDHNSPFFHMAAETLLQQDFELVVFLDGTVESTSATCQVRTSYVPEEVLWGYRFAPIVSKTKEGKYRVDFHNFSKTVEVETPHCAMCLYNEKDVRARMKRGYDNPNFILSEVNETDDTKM

[2] = target: Voltage-gated inwardly rectifying potassium channel KCNH2 (Homo sapiens, UniProt Q12809); assay: Displacement of fluorescent-labelled dofetilide from human ERG expressed in HEK293 cell membrane homogenates; assay type: cell membranes
Summary of the method: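 Ki from displacement of a fluorescently labelled dofetilide derivative from membrane homogenates of HEK-293 cells stably expressing hERG (Kv11.1).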

[3] = Octanol-sodium phosphate buffer partition coefficient, log D of the compound at pH 7.4 by shake flask method; assay type: physicochemical
[4] = Apparent intrinsic clearance in human liver microsomes; assay type: ADME, microsome; conditions: read-out: CLH(app)
[5] = Apparent permeability in MDCK2-LE cells; assay type: ADME, cell-based, Canis lupus familiaris, MDCK-II; conditions: dog
[6] = target: T2, ATP-sensitive inward rectifier potassium channel 1 (Rattus norvegicus) (UniProt P35560); assay: Inhibition of rat ROMK2 expressed in HEK293 cells at -75 mV holding potential by whole cell patch clamp method; assay type: cell-based
T2 sequence (whole entry): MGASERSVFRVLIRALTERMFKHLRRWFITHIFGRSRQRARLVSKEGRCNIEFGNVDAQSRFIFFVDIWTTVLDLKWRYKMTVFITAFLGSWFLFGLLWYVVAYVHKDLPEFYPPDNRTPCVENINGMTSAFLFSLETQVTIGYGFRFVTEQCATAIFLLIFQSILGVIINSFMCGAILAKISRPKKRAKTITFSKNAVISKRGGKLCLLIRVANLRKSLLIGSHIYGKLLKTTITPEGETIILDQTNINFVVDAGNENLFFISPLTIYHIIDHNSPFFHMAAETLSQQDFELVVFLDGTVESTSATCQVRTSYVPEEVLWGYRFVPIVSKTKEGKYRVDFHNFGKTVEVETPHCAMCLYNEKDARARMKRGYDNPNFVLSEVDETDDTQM

[7] = target: T3, ATP-sensitive inward rectifier potassium channel 1 (Homo sapiens) (UniProt P48048); assay: (§1) Inhibition of human ROMK1 expressed in HEK293 cells after 20 mins by Thallos-AM dye based fluorescence assay; assay type: cell-based
T3 sequence (whole entry): T1 sequence (P48048 whole entry)
Summary of the method: (§2)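 Tl+ flux assay on human or rat ROMK1, run as concentration-response. IC50 is the geometric mean of n≥3 replicates, also given as pIC50±SD. Rat ROMK1 testing went up to 30 µM.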

[8] = test system: T4, ATP-sensitive inward rectifier potassium channel 1 (Homo sapiens), P48048 [K80M]; assay: Inhibition of human Kir1.1 K80M mutant expressed in HEK293 cells at 100 to 300 nM at -75 mV holding potential by whole cell patch clamp method; assay type: cell-based
T4 sequence (whole entry): T1 sequence (P48048 whole entry) with K80M
Summary of the method: (§3)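 Whole-cell currents were recorded under voltage clamp in HEK293 cells transiently expressing human ROMK K80M or the human ROMK K80M/N171D double mutant.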

[9] = test system: T5, ATP-sensitive inward rectifier potassium channel 1 (Homo sapiens), P48048 [N171D]; assay: Inhibition of human Kir1.1 N171D mutant expressed in HEK293 cells at 100 to 300 nM at -75 mV holding potential by whole cell patch clamp method; assay type: cell-based; summary of the method: as §3
T5 sequence (whole entry): T1 sequence (P48048 whole entry) with N171D

[10] = target: T1, ATP-sensitive inward rectifier potassium channel 1; assay: as §1; assay type: cell-based; summary of the method: as §2
[11] = target: T1, ATP-sensitive inward rectifier potassium channel 1; assay: Inhibition of human ROMK1 expressed in HEK293 cells at -75 mV holding potential by whole cell patch clamp method; assay type: cell-based
Summary of the method: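 Whole-cell patch clamp on human ROMK1. IC50 comes from a global fit to a five-point concentration-response curve with n≥4 per concentration, reported with 95% CI.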

[12] = target: T6, ATP-sensitive inward rectifier potassium channel 1 (Rattus norvegicus, UniProt P35560); assay: Inhibition of rat ROMK1 expressed in HEK293 cells after 20 mins by Thallos-AM dye based fluorescence assay; assay type: cell-based
T6 sequence (P35560 whole entry): T2 sequence (whole entry)
Summary of the method: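 Thallium (Tl+) flux assay against rat ROMK1, with concentration-response testing up to 30 µM. IC50 values are geometric means of n≥3 replicates unless otherwise indicated and are also reported as pIC50±SD.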

[13] = target: T7, Kir2.1 (inward rectifier potassium channel 2) (Homo sapiens, UniProt P63252); assay: Inhibition of Kir2.1 (unknown origin) expressed in CHO cells at 10 uM at -75 mV holding potential by whole cell patch clamp method relative to control; assay type: cell-based; conditions: CHO cells expressing Kir2.1
T7 sequence (P63252 whole entry): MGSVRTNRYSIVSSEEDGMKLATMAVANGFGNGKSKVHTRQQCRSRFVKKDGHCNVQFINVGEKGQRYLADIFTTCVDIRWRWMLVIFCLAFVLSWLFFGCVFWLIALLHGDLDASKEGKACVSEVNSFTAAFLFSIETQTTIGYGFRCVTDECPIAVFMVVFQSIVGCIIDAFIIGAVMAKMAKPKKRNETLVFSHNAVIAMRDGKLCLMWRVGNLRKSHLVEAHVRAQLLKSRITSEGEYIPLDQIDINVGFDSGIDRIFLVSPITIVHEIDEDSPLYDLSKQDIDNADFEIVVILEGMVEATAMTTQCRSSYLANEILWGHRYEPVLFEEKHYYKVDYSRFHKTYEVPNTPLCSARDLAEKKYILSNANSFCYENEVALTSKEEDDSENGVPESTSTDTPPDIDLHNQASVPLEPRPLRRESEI
Summary of the method: (§4)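 Whole-cell patch-clamp recordings in CHO cells stably expressing either Kir2.1 or Kir4.1.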

[14] = target: T8, ATP-sensitive inward rectifier potassium channel 10 (Homo sapiens) (UniProt P78508); assay: Inhibition of Kir4.1 (unknown origin) expressed in CHO cells at 10 uM at -75 mV holding potential by whole cell patch clamp method relative to control; assay type: cell-based; summary of the method: as §4
T8 sequence (whole entry): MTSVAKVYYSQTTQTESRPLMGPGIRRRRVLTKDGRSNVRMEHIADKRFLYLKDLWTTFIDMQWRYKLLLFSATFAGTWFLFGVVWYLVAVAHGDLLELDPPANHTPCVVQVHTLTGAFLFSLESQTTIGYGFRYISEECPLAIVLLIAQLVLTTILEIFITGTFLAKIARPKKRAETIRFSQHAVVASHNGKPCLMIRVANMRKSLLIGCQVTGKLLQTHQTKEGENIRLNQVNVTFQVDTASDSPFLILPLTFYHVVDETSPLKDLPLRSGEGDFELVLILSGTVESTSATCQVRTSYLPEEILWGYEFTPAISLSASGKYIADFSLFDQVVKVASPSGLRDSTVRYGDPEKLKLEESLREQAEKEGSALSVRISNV

[15] = octanol/sodium phosphate buffer, read-out: logD

Voltage-gated inwardly rectifying potassium channel KCNH2, sequence (Q12809 whole entry): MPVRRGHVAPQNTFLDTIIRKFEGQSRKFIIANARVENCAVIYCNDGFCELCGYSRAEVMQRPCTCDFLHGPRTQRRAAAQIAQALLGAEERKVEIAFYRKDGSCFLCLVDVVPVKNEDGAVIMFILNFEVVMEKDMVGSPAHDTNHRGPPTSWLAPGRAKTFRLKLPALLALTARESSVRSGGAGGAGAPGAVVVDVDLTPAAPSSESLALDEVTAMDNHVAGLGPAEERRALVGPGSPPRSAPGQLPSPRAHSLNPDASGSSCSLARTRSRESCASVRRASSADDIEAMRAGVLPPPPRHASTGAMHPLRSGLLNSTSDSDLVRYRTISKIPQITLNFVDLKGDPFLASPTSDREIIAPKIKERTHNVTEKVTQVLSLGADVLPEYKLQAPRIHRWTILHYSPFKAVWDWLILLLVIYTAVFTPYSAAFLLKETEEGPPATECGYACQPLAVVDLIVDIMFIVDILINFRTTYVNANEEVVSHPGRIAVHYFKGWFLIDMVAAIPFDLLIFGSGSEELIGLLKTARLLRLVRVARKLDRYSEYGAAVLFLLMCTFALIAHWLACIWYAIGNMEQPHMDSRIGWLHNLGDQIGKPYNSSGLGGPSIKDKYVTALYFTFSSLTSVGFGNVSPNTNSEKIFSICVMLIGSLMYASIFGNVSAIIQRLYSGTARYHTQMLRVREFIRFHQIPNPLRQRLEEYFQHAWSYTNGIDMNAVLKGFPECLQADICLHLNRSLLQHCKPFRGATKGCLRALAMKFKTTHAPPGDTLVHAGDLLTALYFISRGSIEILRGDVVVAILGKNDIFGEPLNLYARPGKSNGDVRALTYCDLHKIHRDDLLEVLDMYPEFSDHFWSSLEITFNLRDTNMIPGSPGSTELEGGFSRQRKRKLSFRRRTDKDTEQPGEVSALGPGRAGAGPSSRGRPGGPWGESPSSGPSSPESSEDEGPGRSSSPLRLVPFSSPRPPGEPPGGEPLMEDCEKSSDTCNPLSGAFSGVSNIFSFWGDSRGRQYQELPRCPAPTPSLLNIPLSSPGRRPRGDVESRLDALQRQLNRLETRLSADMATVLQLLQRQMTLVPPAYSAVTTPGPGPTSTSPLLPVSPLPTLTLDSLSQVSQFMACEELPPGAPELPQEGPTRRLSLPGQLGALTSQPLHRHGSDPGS

Compound	IC50 [1] [nM]	logD [3, 15]	CLint scaled [4] [mL/min/kg]	Papp ([5]; MDCK, read-out: Papp) [×10⁻⁶ cm/s]	IC50 ([10]; read-out: IC50) [nM]	IC50 [12] [nM]	Ki [2] [nM]	further results
COc1ccc(C(=O)NCc2nc(C)no2)cc1S(=O)(=O)Nc1ccc(C)cc1	1300	2.3	10	8	–	–	> 40000	–
Cc1ccc(NS(=O)(=O)c2cccc(C(=O)NCc3nc(C)no3)c2)cc1	17000	2.3	9	22	–	–	> 40000	–
COc1ccc(C(=O)NC(C)c2cnn(C)n2)cc1S(=O)(=O)Nc1ccc(Cl)cc1 (single isomer, unassigned; (-)) [listing 1 of 2 here]	–	–	–	–	–	–	–	inhibition [6]: inactive; inhibition [7]: Dose-dependent effect; inhibition [8]: Active; inhibition [9]: Active
COc1ccc(C(=O)NC(C)c2cnn(C)n2)cc1S(=O)(=O)Nc1ccc(Cl)cc1 (single isomer, unassigned; (+))	13000	–	–	–	–	–	> 40000	logD ([3]; octanol/water): 2.7; Papp ([5]; mdck-ii): 11 ×10⁻⁶ cm/s
O=[N+]([O-])c1ccc2nc(COCc3nc4ccc([N+](=O)[O-])cc4[nH]3)[nH]c2c1	–	–	–	–	744	420	–	–
Cc1ccc(NS(=O)(=O)c2cc(C(=O)NCc3cccnc3)ccc2C)cc1	6500	3	120	15	–	–	> 40000	inhibition at 10 µM [13]: 13%; inhibition [14]: 19%
Cc1ccc(NS(=O)(=O)c2cc(C(=O)NCc3nc(C)no3)ccc2C)cc1	440	2.7	30	20	–	–	> 40000	–

Continued by falling IC50 [1], values first:

IC50 [1] [nM]	logD [3, 15]	CLint scaled [4] [mL/min/kg]	Papp ([5]; MDCK, read-out: Papp) [×10⁻⁶ cm/s]	IC50 ([10]; read-out: IC50) [nM]	IC50 [12] [nM]	Compound	Ki [2] [nM]	further results
280	2.4	< 8	12	1040	> 30000	Cc1ccc(C(=O)NCc2cn(C)nn2)cc1S(=O)(=O)Nc1ccc(-c2ccno2)cc1	> 40000	inhibition [6]: inactive; inhibition [7]: Dose-dependent effect; IC50 ([10]; read-out: pIC50 (converted)): 1260 nM; IC50 [11]: 104 nM
160	2.6	< 8	16	391	> 30000	COc1ccc(C(=O)NC(C)c2cnn(C)n2)cc1S(=O)(=O)Nc1ccc(Cl)cc1 (single isomer, unassigned; (-)) [listing 2 of 2 here]	28000	IC50 [11]: 61 nM
110	2.3	25	6	–	–	Cc1noc(CNC(=O)c2ccc(C)c(S(=O)(=O)Nc3ccc(-c4ccno4)cc3)c2)n1	> 40000	–
86	2.9	< 9	19	–	–	Cc1ccc(C(=O)NCc2cn(C)nn2)cc1S(=O)(=O)Nc1ccc(Cl)cc1	> 40000	–
85	3	35	19	777	> 30000	Cc1noc(CNC(=O)c2ccc(C)c(S(=O)(=O)Nc3ccc(Cl)cc3)c2)n1	> 40000	inhibition [7]: Dose-dependent effect; IC50 [11]: 62 nM
35	2.2	69	10	–	–	Cc1noc(CNC(=O)c2ccc(C)c(S(=O)(=O)Nc3ccc(-c4cnco4)cc3)c2)n1	> 40000	–
